Test results: ChEMBL document CHEMBL1914380, “Polyalkoxybenzenes from plants. 5. Parsley seed extract in synthesis of azapodophyllotoxins featuring strong tubulin destabilizing activity in the sea urchin embryo and cell culture assays” (J Med Chem, 2011)
Activity calls are given as the source filed them. The calls are words filed in the database; no cut-off is given here.

Assays:
[1] = system: Paracentrotus lividus; experiment: Antimitotic activity against Paracentrotus lividus embryo assessed as embryo spinning treated 10 to 25 mins post fertilization followed by 45 to 60 mins before the first mitotic cycle completion by sea urchin embryo assay; format: functional
[2] = system: Paracentrotus lividus; experiment: Antimitotic activity against Paracentrotus lividus embryo assessed as cleavage alteration treated 10 to 25 mins post fertilization followed by 45 to 60 mins before the first mitotic cycle completion by sea urchin embryo assay; format: functional
[3] = system: Paracentrotus lividus; experiment: Antimitotic activity against Paracentrotus lividus embryo assessed as cleavage arrest treated 10 to 25 mins post fertilization followed by 45 to 60 mins before the first mitotic cycle completion by sea urchin embryo assay; format: functional
[4] = system: A549; experiment: Cytotoxicity against human A549 cells assessed as cell viability after 24 hrs by MTT assay; format: functional, cell-based; settings: A549, 24 h
Outline: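 A549 human lung carcinoma cells; growth inhibition measured by MTT assay. IC50 derived from dose-response curves, mean ± SD of three independent experiments.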

[5] = system: A549; experiment: Inhibition of microtubule polymerization in human A549 cells assessed as total disruption of interphase microtubule network at 0.5 uM after 8 hrs by immunofluorescence microscopy; format: cell-based
Outline: (§1)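 A549 cells incubated 8 h with compound at 0.1, 0.5, 1 and 5 μM; DMSO vehicle as negative control. Microtubules labelled by indirect immunofluorescence and examined by fluorescence microscopy. Value is the concentration giving total interphase microtubule disassembly, from three independent experiments.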

[6] = system: A549; experiment: Inhibition of microtubule polymerization in human A549 cells assessed as total disruption of interphase microtubule network at 0.1 uM after 8 hrs by immunofluorescence microscopy; format: cell-based; outline: as §1
[7] = system: A549; experiment: Inhibition of microtubule polymerization in human A549 cells assessed as total disruption of interphase microtubule network at 1 uM after 8 hrs by immunofluorescence microscopy; format: cell-based; outline: as §1
[8] = system: A549; experiment: Inhibition of microtubule polymerization in human A549 cells assessed as total disruption of interphase microtubule network at 5 uM after 8 hrs by immunofluorescence microscopy; format: cell-based; outline: as §1

Row | Structure (SMILES) | EC [1] [nM] | EC [2] [nM] | EC [3] [nM] | IC50 [4] [nM] | inhibition [5] | inhibition [6] | inhibition [7] | inhibition [8]
1 | COc1cc(OC)cc(C2C3=C(COC3=O)Nc3cc(OC)ccc32)c1 (configuration not stated) | 200 | 2 | 10 | – | – | – | – | –
2 | OC1=C2C(=Nc3cc4c(cc3C2c2ccccc2)OCO4)CO1 (configuration not stated) | 100 | 5 | 20 | 63 | – | – | – | –
3 | COc1ccc(C2C3=C(COC3=O)Nc3cc4c(c(OC)c32)OCO4)cc1 (configuration not stated) | >2000 | 2000 | >2000 | – | – | – | – | –
4 | COc1cc(C2C3=C(COC3=O)Nc3c2ccc2c3CCCC2)cc2c1OCO2 (configuration not stated) | 100 | 5 | 50 | 159 | – | – | – | –
5 | COc1cc(-c2c3c(nc4c5c(ccc24)CCC5)COC3=O)cc2c1OCO2 | >5000 | 100 | >4000 | – | – | – | – | –
6 | COc1cc([C@@H]2C3=C(COC3=O)Nc3cc4c(cc32)OCO4)cc2c1OCO2 | 50 | 50 | 200 | – | – | – | – | –
7 | COc1cc(C2C3=C(COC3=O)Nc3cc4c(cc32)CCC4)cc2c1OCO2 (configuration not stated) | 50 | 2 | 20 | 264 | Active | Active | Active | Active
8 | COc1ccc2c(c1)C(c1cc(OC)c3c(c1)OCO3)C1=C(COC1=O)N2 (configuration not stated) | 500 | 10 | 50 | 282 | Active | Active | Active | Active
9 | COc1cc(-c2c3c(nc4c5c(ccc24)CCCC5)COC3=O)cc2c1OCO2 | 5000 | 200 | 2000 | – | – | – | – | –
10 | COc1cc(C2C3=C(COC3=O)Nc3cc4c(cc32)OCO4)c(OC)c2c1OCO2 (configuration not stated) | >5000 | 1000 | 2000 | – | – | – | – | –
11 | COc1cccc(C2C3=C(O)OCC3=Nc3cc4c(cc32)OCO4)c1 (configuration not stated) | 100 | 5 | 20 | – | – | – | – | –
12 | COc1ccc(C2C3=C(O)OCC3=Nc3cc4c(cc32)OCO4)cc1 (configuration not stated) | 2000 | 50 | 200 | > 3200 | – | – | – | –
13 | COc1cc([C@H]2C3=C(COC3=O)Nc3cc4c(cc32)OCO4)cc2c1OCO2 | – | 5 | 50 | – | – | – | – | –
14 | COc1c(C2C3=C(COC3=O)Nc3cc4c(cc32)OCO4)cc2c(c1OC)OCO2 (configuration not stated) | 4000 | 100 | 500 | – | – | – | – | –
15 | OC1=C2C(=Nc3cc4c(cc3C2c2ccc3c(c2)OCO3)OCO4)CO1 (configuration not stated) | 200 | 10 | 50 | – | – | – | – | –
16 | COc1cc(-c2c3c(nc4cc5c(cc24)CCC5)COC3=O)cc2c1OCO2 | >5000 | 100 | 1000 | – | – | – | – | –
17 | O=C1OCC2=C1C(c1ccc3c(c1)OCO3)c1c(ccc3ccccc13)N2 (configuration not stated) | >4000 | >4000 | >4000 | – | – | – | – | –
18 | COc1cc(C2C3=C(COC3=O)Nc3cc4c(c(OC)c32)OCO4)cc(OC)c1OC (configuration not stated) | >2000 | 2000 | >2000 | 291 | Active | Active | Active | Active
19 | COc1cc(C2C3=C(O)OCC3=Nc3cc4c(cc32)OCCO4)cc(OC)c1OC (configuration not stated) | 1000 | 200 | 1000 | 9.2 | Active | Active | Active | Active
20 | COc1cc(C2C3=C(COC3=O)Nc3cc4c(cc32)OCO4)c(OC)c(OC)c1OC (configuration not stated) | >10000 | 1000 | 4000 | 299 | Active | Active | Active | Active
